The source of these data is ChEMBL document CHEMBL1126217, “Side-chain derivatives of biologically active nucleosides. 1. Side-chain analogs of 3'-azido-3'-deoxythymidine (AZT)” (J Med Chem, 1992).

In brackets after ≈: the same amount, converted by molar mass. Activity calls are given as the source filed them. The calls are words filed in the database; no cut-off is given here. Where only a bound is given, the exact number is not on record here.

Test [1] relates to Vaccinia virus. Put plainly: Inhibitory activity against Vaccinia virus(VV) at a concentration 400 ug/mL; not effective. Format: functional, organism-based. The note with it: Orthopoxvirus vaccinia.
Test [2] is described as follows: Inhibitory activity against herpes simplex virus type-1 (HSV-1) at a concentration 400 ug/mL; not effective. It is filed as functional, organism-based. The note with it: Human alphaherpesvirus 1.
In test [3] the test system is Human immunodeficiency virus. Put plainly: Compound was evaluated for the cytotoxic concentration against HIV. It is filed as functional. The note with it: Human immunodeficiency virus 1. The procedure, abridged: (§1)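 Infected cells mixed with serial compound dilutions (tested up to 200 μg/mL) and incubated 5 days at 37 °C. Viable cells counted microscopically in a hematocytometer by trypan blue exclusion to give 50% effective and cytotoxic concentrations.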

Test [4] concerns Human alphaherpesvirus 2. Put plainly: Inhibitory activity against herpes simplex virus type-2 (HSV-2) at a concentration 400 ug/mL; not effective. It is filed as functional, organism-based.
In test [5] the test system is Vaccinia virus. Nature of the test: Inhibitory activity against Vaccinia virus(VV)at a concentration 400 ug/mL; not effective. Format: functional, organism-based. The note with it: Orthopoxvirus vaccinia.
Test [6] relates to MT4. Nature of the test: Inhibitory activity toward HIV replication in MT-4 cells. Format: functional, cell-based. The note with it: Homo sapiens. The procedure, abridged: as §1
For test [7], the system named is Vaccinia virus. Put plainly: Inhibitory activity towards Vaccinia virus(VV). The note with it: Orthopoxvirus vaccinia. Format: functional.
The subject of test [8] is Human alphaherpesvirus 2. Nature of the test: Inhibitory activity towards herpes simplex virus type-2 (HSV-2).
Test [9] has as its system Vesicular stomatitis virus. Put plainly: Inhibitory activity towards Vesicular stomatitis virus(VSV). Format: functional.
The test system of test [10] is Human alphaherpesvirus 1. Put plainly: Inhibitory activity towards herpes simplex virus type-1 (HSV-1).

`Cc1cn(C2CC(N=[N+]=[N-])C(CCO)O2)c(=O)[nH]c1=O` (configuration not stated): the CC50 result in test [1] and in test [4] was “inactive” in each case. The HSV-1 inhibitory activity result in test [2] is “inactive”. The CC50 in test [3] was 200 µg/mL (≈ 711 µM).
As to `Cc1cn(C2CC(N=[N+]=[N-])C([C@H](O)CO)O2)c(=O)[nH]c1=O` (some centres not stated), the CC50 result in test [5] and in [4] was “inactive” in each case. Moreover, the HSV-1 inhibitory activity result in test [2] is “inactive”. In test [3], the CC50 was > 200 µg/mL.
In turn, `Cc1cn([C@H]2C[C@H](N=[N+]=[N-])[C@@H](CO)O2)c(=O)[nH]c1=O` [ZIDOVUDINE] gave an EC50 in test [6] of 0.002 µg/mL (≈ 0.00748 µM).
As for `Cc1cn(C2CC(N=[N+]=[N-])C([C@H](C)O)O2)c(=O)[nH]c1=O` (some centres not stated), the CC50 entry in [5] and in [4] was “inactive” in each case. Moreover, the HSV-1 inhibitory activity result in [2] was “inactive”. For the same compound, in test [3], the CC50 is > 200 µg/mL.
Consider `Cc1cn(C2CC(N=[N+]=[N-])C([C@@H](C)O)O2)c(=O)[nH]c1=O` (some centres not stated), for which the CC50 in test [7] was 300 µg/mL (≈ 1070 µM); in test [8], 300 µg/mL (≈ 1070 µM); in test [9], > 400 µg/mL; in [3], > 200 µg/mL; in test [10], 150 µg/mL (≈ 533 µM).
As to `Cc1cn(C2CC(N=[N+]=[N-])C([C@@H](O)CO)O2)c(=O)[nH]c1=O` (some centres not stated), the CC50 entry in test [5] and in test [4] was “inactive” throughout. Also, the HSV-1 inhibitory activity entry in test [2] was “inactive”. The compound further yielded a CC50 in test [3] of 17.7 µg/mL (≈ 59.5 µM).
